Source: ChEMBL document CHEMBL4033653, “Effect of 1,2,3-triazole salts, non-classical bioisosteres of miltefosine, on Leishmania amazonensis” (Bioorg Med Chem, 2017)
pIC50: −log10 of the molar value.

Columns and labels:
Leishmania amazonensis [1] = test: Antileishmanial activity against Leishmania amazonensis IFLA/BR/1967/PH8 promastigotes after 72 hrs by MTT assay; assay type: functional
[2] = Selectivity index, ratio of CC50 for mouse peritoneal macrophages to IC50 for Leishmania amazonensis WHOM/BR/75/Josefa amastigotes transfected with green fluorescent protein
Procedure, shortened: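 SI = CC50 for mouse peritoneal macrophages / GFP amastigote IC50. […] IC50: macrophages infected with GFP-expressing Josefa-strain parasites, treated with 0.78–100.0 µM for 72 h; fluorescence read at 485 nm excitation/528 nm emission. Three experiments in duplicate.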

Leishmania amazonensis [3] = test: Induction of apoptosis in Leishmania amazonensis IFLA/BR/1967/PH8 promastigotes assessed as early apoptotic population at 5 uM after 24 hrs by Annexin V-FITC/PI staining based flow cytometric analysis (reference value: 5.29%); assay type: functional
Procedure, shortened: (§1)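 Exponential-phase WT promastigotes (1x10^7 cells/mL) cultured 24 h at 25 °C; stained annexin V-FITC plus PI, flow cytometry with 10,000 events gated on parasites; quadrant percentages; three independent experiments.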

Leishmania amazonensis [4] = test: Induction of apoptosis in Leishmania amazonensis IFLA/BR/1967/PH8 promastigotes assessed as late apoptotic population at 10 uM after 24 hrs by Annexin V-FITC/PI staining based flow cytometric analysis (reference value: 2.62%); assay type: functional; procedure, shortened: as §1
Leishmania amazonensis [5] = test: Induction of apoptosis in Leishmania amazonensis IFLA/BR/1967/PH8 promastigotes assessed as necrotic population at 10 uM after 24 hrs by Annexin V-FITC/PI staining based flow cytometric analysis (reference value: 0.03%); assay type: functional; procedure, shortened: as §1
Leishmania amazonensis [6] = test: Induction of apoptosis in Leishmania amazonensis IFLA/BR/1967/PH8 promastigotes assessed as late apoptotic population at 5 uM after 24 hrs by Annexin V-FITC/PI staining based flow cytometric analysis (reference value: 2.62%); assay type: functional; procedure, shortened: as §1
Leishmania amazonensis [7] = test: Antileishmanial activity against Leishmania amazonensis IFLA/BR/1967/PH8 amastigotes infected in murine macrophages at 0.9 uM incubated for 72 hrs followed by compound washout measured after 72 hrs by microscopic method relative to control; assay type: functional; settings: IFLA/BR/1967/PH8, 72 h
Procedure, shortened: (§2)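 Macrophages infected with WT PH8 parasites treated 72 h at 33 °C, 5% CO2; washed twice in PBS, then held in drug-free Warren's medium + 10% serum at 25 °C for 72 h; viable promastigotes counted microscopically versus untreated; three independent experiments in duplicate.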

Leishmania amazonensis [8] = test: Antileishmanial activity against Leishmania amazonensis IFLA/BR/1967/PH8 amastigotes infected in murine macrophages at 3.6 uM incubated for 72 hrs followed by compound washout measured after 72 hrs by microscopic method relative to control; assay type: functional; settings: IFLA/BR/1967/PH8, 72 h; procedure, shortened: as §2
Leishmania amazonensis [9] = test: Induction of apoptosis in Leishmania amazonensis IFLA/BR/1967/PH8 promastigotes assessed as late apoptotic population at 2.5 uM after 24 hrs by Annexin V-FITC/PI staining based flow cytometric analysis (reference value: 2.62%); assay type: functional
Leishmania amazonensis [10] = test: Antileishmanial activity against Leishmania amazonensis IFLA/BR/1967/PH8 promastigotes transfected with red fluorescent protein after 72 hrs by MTT assay; assay type: functional; settings: IFLA/BR/1967/PH8, 72 h
Leishmania amazonensis [11] = test: Antileishmanial activity against Leishmania amazonensis WHOM/BR/75/Josefa amastigotes transfected with green fluorescent protein infected in murine macrophages after 72 hrs by fluorometric analysis; assay type: functional
Procedure, shortened: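 Infected murine macrophages treated 0.78-100.0 µM for 72 h; fluorescence read at 540/600 nm for RFP parasites (PH8) and 485/528 nm for GFP parasites (Josefa strain); IC50 from three independent experiments in duplicate.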

Leishmania amazonensis [12] = test: Induction of mitochondrial membrane potential loss in Leishmania amazonensis IFLA/BR/1967/PH8 promastigotes at 5 uM after 24 hrs by JC-1 staining-based spectrofluorometric analysis relative to control; assay type: functional
Procedure, shortened: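 Exponential WT promastigotes (1x10^7 cells/mL) treated 24 h at 25 °C; washed, JC-1 loaded, read at 485/528 and 540/600 nm; Δψm as 600/528 ratio, untreated = 100%; FCCP 20.0 µM for 30 min as positive control; three experiments in triplicate.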

Leishmania amazonensis [13] = test: Induction of apoptosis in Leishmania amazonensis IFLA/BR/1967/PH8 promastigotes assessed as necrotic population at 2.5 uM after 24 hrs by Annexin V-FITC/PI staining based flow cytometric analysis (reference value: 0.03%); assay type: functional
Leishmania amazonensis [14] = test: Induction of apoptosis in Leishmania amazonensis IFLA/BR/1967/PH8 promastigotes assessed as early apoptotic population at 20 uM after 24 hrs by Annexin V-FITC/PI staining based flow cytometric analysis (reference value: 5.29%); assay type: functional; procedure, shortened: as §1
Leishmania amazonensis [15] = test: Induction of lipid inclusions in Leishmania amazonensis IFLA/BR/1967/PH8 promastigotes at 10 uM after 24 hrs by Nile Red satining-based spectrofluorometric analysis relative to control; assay type: functional
Procedure, shortened: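 WT (PH8) promastigotes at 1x10^7 cells/mL in exponential phase, cultured 24 h at 25 °C with or without 2.5–20.0 µM. Parasites incubated with Nile Red, then fluorescence measured spectrofluorometrically. Reported as arbitrary fluorescence units versus untreated parasites, mean of three experiments run in triplicate.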

Leishmania amazonensis [16] = test: Induction of autophagy in Leishmania amazonensis IFLA/BR/1967/PH8 promastigotes at 20 uM after 24 hrs by MDC staining-based fluorometric analysis relative to control; assay type: functional
Procedure, shortened: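 Exponential WT promastigotes (1x10^7 cells/mL) treated 24 h at 25 °C; washed, adjusted to 10x10^6 cells/mL, 100 µM monodansylcadaverine 1 h dark at 25 °C; fluorescence 335/460 nm versus untreated; three independent experiments.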

[17] = Cytotoxicity against mouse peritoneal macrophages after 72 hrs by MTT assay; assay type: cell-based, Peritoneal macrophage; settings: peritoneal macrophages

For `CC(=O)[O-].CCCCCCCCCCn1cc(CO)[n+](C)n1`, the pIC50 (Leishmania amazonensis [1]) was 5.59, the “Ratio CC50/IC50” value [2] was 144.9 and the Activity (Leishmania amazonensis [3]) was 39.1%. The Activity (Leishmania amazonensis [4]) was 11.16%, the Activity (Leishmania amazonensis [5]) was 2.18% and the Activity (Leishmania amazonensis [6]) was 1.58%. For the same molecule, the inhibition at 0.9 µM (Leishmania amazonensis [7]) was 61.9%, the inhibition at 3.6 µM (Leishmania amazonensis [8]) was 83.1% and the Activity (Leishmania amazonensis [9]) was 0.82%. For the same molecule, the pIC50 (Leishmania amazonensis [10]) was 4.81, the pIC50 (Leishmania amazonensis [11]) was 6.10 and the Activity (Leishmania amazonensis [12]) was 20%. The Activity (Leishmania amazonensis [13]) was 0.16%, the Activity (Leishmania amazonensis [14]) was 30.92% and the “fold change (FC)” value (Leishmania amazonensis [15]) was 1.9. For the same molecule, the Activity (Leishmania amazonensis [16]) was 49.8% and the CC50 at 72 h [17] was 116 µM.
